For experiment [1], the system named is MCF7. In words: Repression of cyclinD1 level in MCF7 cells at 5 uM relative to control. In kind it is functional, Homo sapiens. Summed up: (§1)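 MCF-7 cells exposed for 72 h in 5% FBS-supplemented medium over 2.5-7.5 µM. Lysates were run on 10% SDS-PAGE and immunoblotted for cyclin D1 with ECL detection. Band intensity was quantified by densitometry, normalized to β-actin and expressed relative to DMSO control (100%).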

Experiment [2] concerns MCF7. As to the kind of experiment: Repression of cyclinD1 level in MCF7 cells at 2.5 uM relative to control. It is filed as functional, Homo sapiens. Summed up: as §1
Experiment [3] has as its system MCF7. As to the kind of experiment: Repression of cyclinD1 level in MCF7 cells at 7.5 uM relative to control. It is filed as functional, Homo sapiens. In outline: as §1
Experiment [4] concerns MCF7. In words: Repression of cyclinD1 level in MCF7 cells after 72 hrs. It is filed as functional, cell-based. The settings on record: Homo sapiens, MCF7, 72 h. In outline: as §1
The test system of experiment [5] is MCF7. As to the kind of experiment: Antiproliferative activity against MCF7 cells by MTT assay. In kind it is functional, cell-based. The settings on record: Homo sapiens. Summed up:
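MCF-7 cells seeded in DMEM/Ham's F-12 with 10% FBS for 24 h, then exposed to test agents in DMSO (final 0.1%) in 5% FBS medium. Vehicle controls got matching DMSO. Medium replaced with 0.5 mM MTT in 10% FBS RPMI 1640 for 2 h at 37 °C, and reduced dye solubilized in DMSO. Six replicates.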

Experiment [6] relates to MCF7. As to the kind of experiment: Repression of cyclinD1 level in MCF7 cells at 10 uM. In kind it is functional, cell-based. As to conditions: Homo sapiens.

We go through 21 molecules from ChEMBL document CHEMBL1137411, “Development of small-molecule cyclin D1-ablative agents” (J Med Chem, 2006).

Structures are written as SMILES. Active and inactive are the calls of the source. The rule behind the calls is not given here.

With `C=CCOc1c(C)c(C)c2c(c1C)CCC(C)(COc1cccc(/C=C3\SC(=O)NC3=O)c1)O2` (stereo not given), the Activity in the experiment with MCF7 [1] stood at 92%; in the experiment with MCF7 [2] it was 84%; with MCF7 [3], 75%.
For `CC(C)=CCOc1c(C)c(C)c2c(c1C)CCC(C)(COc1ccc(/C=C3\SC(=O)NC3=O)cc1F)O2` (stereo not given), in that order: 87%, 95% and 64%.
Turning to `C=CCOc1c(C)c(C)c2c(c1C)CCC(C)(COc1ccc(/C=C3\SC(=O)NC3=O)cc1Br)O2` (stereo not given), the Activity in the experiment on MCF7 [1] stood at 98%; in the experiment with MCF7 [2] it was 102%; with MCF7 [3], 105%.
As for `C=CCOc1c(C)c(C)c2c(c1C)CCC(C)(COc1ccc(/C=C3\SC(=O)NC3=O)cc1C)O2` (stereo not given), the Activity in the experiment on MCF7 [1] is 24%; with MCF7 [2] it was 84%; in the experiment on MCF7 [3], 8%.
The IC50 is the concentration at which inhibition is half-maximal. A low value points to higher potency. For the molecule `C=CCOc1c(C)c(C)c2c(c1C)CCC(C)(COc1ccc(/C=C3\SC(=O)NC3=O)cc1OC)O2` (stereo not given), in the experiment with MCF7 [4], 2.5 µM corresponded to half-maximal inhibition (IC50). For the same molecule, the values for the Activity in the experiment on MCF7 [1], with MCF7 [2] and in the experiment on MCF7 [3] were 5%, 34% and 1%, respectively.
Consider `CC(C)=CCOc1c(C)c(C)c2c(c1C)CCC(C)(COc1ccc(/C=C3\SC(=O)NC3=O)cc1Br)O2` (stereo not given), for which the values for the Activity with MCF7 [1], in the experiment with MCF7 [2] and in the experiment with MCF7 [3] were 84%, 96% and 53%, respectively.
Taken in the same sequence, the figures for `CC(C)=CCOc1c(C)c(C)c2c(c1C)CCC(C)(COc1ccc(/C=C3\SC(=O)NC3=O)cc1)O2` (stereo not given) were 21%, 76% and 5%.
Regarding `Cc1c(C)c2c(c(C)c1OC/C=C/c1ccccc1)CCC(C)(COc1ccc(/C=C3\SC(=O)NC3=O)cc1)O2` (stereo not given), the Activity is reported as 65% with MCF7 [1], 92% with MCF7 [2] and 43% in the experiment with MCF7 [3].
In turn, `Cc1c(C)c2c(c(C)c1O)CCC(C)(COc1ccc(/C=C3\SC(=O)NC3=O)cc1)O2` (stereo not given) came in with an IC50 in the experiment on MCF7 [5] of 55 µM.
`COc1cc(/C=C2\SC(=O)NC2=O)ccc1OCC1(C)CCc2c(C)c(OCC=C(C)C)c(C)c(C)c2O1` (stereo not given): the Activity is on record as 78% with MCF7 [1], 95% with MCF7 [2] and 54% in the experiment with MCF7 [3].
As to `C=CCOc1c(C)c(C)c2c(c1C)CCC(C)(COc1ccc(/C=C3\SC(=O)NC3=O)cc1OCC)O2` (stereo not given), the Activity is 87% in the experiment on MCF7 [1], 107% with MCF7 [2] and 75% in the experiment on MCF7 [3].
`Cc1c(C)c2c(c(C)c1OC(=O)CCC(=O)O)CCC(C)(COc1ccc(/C=C3\SC(=O)NC3=O)cc1)O2` (stereo not given): the Activity came out at 98% in the experiment with MCF7 [1], 115% in the experiment on MCF7 [2] and 76% in the experiment on MCF7 [3].
With `CCCCOc1c(C)c(C)c2c(c1C)CCC(C)(COc1ccc(CC3SC(=O)NC3=O)cc1C(F)(F)F)O2` (stereo not given), the IC50 in the experiment on MCF7 [4] is 9 µM.
On to `CC(C)=CCOc1c(C)c(C)c2c(c1C)CCC(C)(COc1ccc(/C=C3\SC(=O)NC3=O)cc1C)O2` (stereo not given), for which the Activity in the experiment on MCF7 [1] is 56%; with MCF7 [2], 89%; with MCF7 [3], 27%.
Regarding `C=CCOc1c(C)c(C)c2c(c1C)CC[C@](C)(COc1ccc(/C=C3\SC(=O)NC3=O)cc1OC)O2`, the result in the experiment on MCF7 [6] was Active.
In the experiment with MCF7 [5], `C=CCOc1c(C)c(C)c2c(c1C)CC[C@@](C)(COc1ccc(/C=C3\SC(=O)NC3=O)cc1OC)O2` had a concentration for half-maximal inhibition (IC50) of 5 µM.
Consider `CCOc1cc(/C=C2\SC(=O)NC2=O)ccc1OCC1(C)CCc2c(C)c(OCC=C(C)C)c(C)c(C)c2O1` (stereo not given), for which the Activity turned out to be 84% in the experiment on MCF7 [1], 107% in the experiment on MCF7 [2] and 54% with MCF7 [3].
`CCCCOc1c(C)c(C)c2c(c1C)CCC(C)(COc1ccc(/C=C3\SC(=O)NC3=O)cc1C(F)(F)F)O2` (stereo not given) came in with an IC50 in the experiment with MCF7 [4] of 6 µM.
Consider `Cc1c(C)c2c(c(C)c1OCc1ccccc1)CCC(C)(COc1ccc(/C=C3\SC(=O)NC3=O)cc1)O2` (stereo not given), for which the Activity worked out at 42% in the experiment with MCF7 [1], 85% with MCF7 [2] and 12% with MCF7 [3].
On to `C=CCOc1c(C)c(C)c2c(c1C)CCC(C)(COc1ccc(/C=C3\SC(=O)NC3=O)cc1)O2` (stereo not given), for which, in the experiment on MCF7 [4], the half-maximal inhibitory concentration (IC50) was greater than 5 µM. Also, the Activity was found to be 42% in the experiment with MCF7 [1], 45% in the experiment on MCF7 [2] and 2% with MCF7 [3].
Turning to `CC(C)=CCOc1c(C)c(C)c2c(c1C)CCC(C)(COc1ccc(/C=C3\SC(=O)NC3=O)cc1-c1ccc(F)cc1)O2` (stereo not given), the Activity in the experiment with MCF7 [1] amounted to 92%; with MCF7 [2] it was 87%; with MCF7 [3] it was 85%.
